Measured values taken from ChEMBL document CHEMBL3822382 (Eur J Med Chem, 2016).
pIC50: −log10 of the molar value. Active and inactive are the calls of the source. The rule behind the calls is not given here.

Legend:
Chorioallantoic membrane [1] = test: Antivascular activity in fertilized white leghorn egg chorioallantoic membrane assessed as disruption of preformed blood vessel at 2.5 to 5 nmol after 24 to 48 hrs by stereomicroscopic analysis; format: functional, tissue-based; conditions: Gallus gallus
[2] = Cell cycle arrest in human HCT116 cells expressing wild type p53 assessed as G2/M index ratio at 50 nM after 24 hrs by propidium iodide staining-based flow cytometry relative to control; format: functional; conditions: HCT-116
[3] = Cell cycle arrest in human HCT116 cells expressing wild type p53 assessed as accumulation at S phase at 50 nM after 24 hrs by propidium iodide staining-based flow cytometry (reference value: 15.3%); format: functional; conditions: HCT-116
[4] = Cytotoxicity against fertilized white leghorn chicken embryos in CAM model assessed as lethality at 2.5 nmol after 24 hrs relative to control; format: organism-based, Gallus gallus; conditions: in vivo
[5] = Growth inhibition of primary chicken fibroblasts after 48 hrs by MTT assay; format: cell-based; conditions: Gallus gallus, Fibroblast
Procedure, shortened: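 Chicken heart fibroblasts explanted from 10-day-old embryos, seeded at 10,000/well; cardiomyocytes seeded at 20,000/well. Dilution series given for 48 h, DMSO as control. MTT 0.5 mg/mL for 2 h, absorbance at 570/630 nm. Viability versus DMSO controls; IC50 from dose–response curves, mean of three independent experiments.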

[6] = Cell cycle arrest in human HCT116 cells expressing wild type p53 assessed as accumulation at subG1 phase at 100 nM after 24 hrs by propidium iodide staining-based flow cytometry (reference value: 7.1%); format: functional; conditions: HCT-116
[7] = Cell cycle arrest in human MCF7/Topo cells assessed as accumulation at G2/M phase at 100 nM after 24 hrs by propidium iodide staining-based flow cytometry (reference value: 31.6%); format: functional
[8] = Cell cycle arrest in human HCT116 cells expressing wild type p53 assessed as accumulation at subG1 phase at 50 nM after 24 hrs by propidium iodide staining-based flow cytometry (reference value: 7.1%); format: functional; conditions: HCT-116
Chorioallantoic membrane [9] = test: Antivascular activity in fertilized white leghorn chicken egg chorioallantoic membrane assessed as disruption of preformed blood vessel at 5 nmol after 12 hrs by stereomicroscopic analysis; format: functional, tissue-based; conditions: Gallus gallus
Procedure, shortened: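 Fertilized white leghorn SPF eggs were incubated to day 5 at 37 °C and 50–60% humidity. A shell window was cut, 6 mm silicon rings were placed on developing CAM vessels, and eggs were incubated another 24 h. Compound (500 μM in PBS; 10 μL = 5 nmol, 20 μL = 10 nmol) or DMSO was pipetted inside the ring. Vessel changes were imaged by stereomicroscope at 0, 12 and 24 h.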

[10] = Cell cycle arrest in human MCF7/Topo cells assessed as G2/M index ratio at 100 nM after 24 hrs by propidium iodide staining-based flow cytometry relative to control; format: functional
A2780cisR [11] = test: Vascular disrupting activity against human A2780cis cells xenografted in athymic nude mouse assessed as disruption of blood vessel at 100 mg/kg, ip after 24 hrs by hematoxylin and eosin staining based microscopic analysis; format: functional, organism-based
Procedure, shortened: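 Athymic nude mice carried subcutaneous flank xenografts from 8 million cells. A single intraperitoneal dose of 100 mg/kg was given. After 24 h tumors were explanted, fixed in 5% formalin, paraffin-embedded and HE-stained for microscopic examination of vessels, hemorrhage and necrosis.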

HT-29 [12] = test: Antivascular activity against in combretastatin A-4 resistant human HT-29 cells xenografted in fertilized white leghorn chicken egg chorioallantoic membrane assessed as retraction of tumor cells at 5 nmol after 24 hrs by hematoxylin and eosin staining based stereomicroscopic analysis; format: functional, cell-based
Procedure, shortened: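 Pellets of 1 × 10⁶ HT-29 cells in 10 μL of 1:1 matrigel/serum-free RPMI (gelled 30 min, 37 °C) were placed on the CAM of fertilized eggs and left 48 h. Then 100 μL of a 50 μM PBS dilution (5 nmol) was pipetted outside a silicon ring around the pellet; DMSO served as control. After 24 h, stereomicroscopy was done, and micro-xenografts were explanted, formalin-fixed, paraffin-embedded and HE-stained.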

[13] = Cell cycle arrest in human 518A2 cells assessed as G2/M index ratio at 100 nM after 24 hrs by propidium iodide staining-based flow cytometry relative to control; format: functional
[14] = Cell cycle arrest in human 518A2 cells assessed as accumulation at S phase at 100 nM after 24 hrs by propidium iodide staining-based flow cytometry (reference value: 20.4%); format: functional
HT-29 [15] = test: Cell cycle arrest in combretastatin A-4 resistant human HT-29 cells assessed as accumulation at S phase at 100 nM after 24 hrs by propidium iodide staining-based flow cytometry (reference value: 13.7 +/- 0.3%); format: functional
Procedure, shortened: (§1)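 HT-29 cells (200,000/well) were treated 24 h with 100 nM indole, 5 μM CA-4 or DMSO. Cells were trypsinized, fixed in 4% formaldehyde (20 min, RT) and permeabilized in 90% ice-cold methanol (30 min). They were immunostained with anti-phospho-histone H3 (Ser10) (5 μg/mL, 37 °C, 1 h) plus an AlexaFluor-488 secondary, then stained with PI/RNase (30 min, 37 °C). Flow cytometry of 10,000 single cells assigned G1/S/G2/M.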

HT-29 [16] = test: Cell cycle arrest in combretastatin A-4 resistant human HT-29 cells assessed as accumulation at G1 phase at 100 nM after 24 hrs by propidium iodide staining-based flow cytometry (reference value: 68.1 +/- 0.3%); format: functional; procedure, shortened: as §1
A2780cisR [17] = test: Vascular disrupting activity against human A2780cis cells xenografted in athymic nude mouse assessed as discoloration of tumor at 100 mg/kg, ip after 24 hrs; format: functional, organism-based
Procedure, shortened: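 Athymic nude mice carried subcutaneous flank xenografts from 8 million cells in PBS. A single intraperitoneal dose of 100 mg/kg was given, and tumor discoloration was photographed 24 h later.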

HT-29 [18] = test: Induction of cytoskeletal damage in combretastatin A-4 resistant human HT-29 cells xenografted in fertilized white leghorn chicken egg chorioallantoic membrane at 5 nmol after 24 hrs by hematoxylin and eosin staining based stereomicroscopic analysis; format: functional, cell-based
Procedure, shortened: (§2)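 Pellets of 1×10^6 HT-29 cells in matrigel/serum-free RPMI placed on the CAM of fertilized eggs for 48 h. Then 5 nmol (100 µL of 50 µM in PBS) applied outside a silicon ring around the pellet; DMSO as control. Imaged by stereomicroscopy after 24 h. Micro-xenografts then explanted, formalin-fixed, paraffin-embedded and HE-stained.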

HT-29 [19] = test: Cell cycle arrest in combretastatin A-4 resistant human HT-29 cells assessed as accumulation at S phase at 50 nM after 24 hrs by propidium iodide staining-based flow cytometry (reference value: 13.7 +/- 0.3%); format: functional
Gallus gallus = species on record: Gallus gallus; test: Cytotoxicity against fertilized white leghorn chicken egg chorioallantoic membrane microtumor model of CA-4 resistant human HT-29 cells assessed as reduction in embryo vitality at 5 nmol after 24 hrs; format: organism-based; conditions: ht-29, 24 h
HT-29 [20] = test: Induction of apoptosis in combretastatin A-4 resistant human HT-29 cells xenografted in fertilized white leghorn chicken egg chorioallantoic membrane at 5 nmol after 24 hrs by hematoxylin and eosin staining based stereomicroscopic analysis; format: functional, cell-based; procedure, shortened: as §2
Sus scrofa = species on record: Sus scrofa; test: Decrease in rate of porcine brain alpha/beta tubulin polymerization at 5 uM measured every 20 sec by microplate reader analysis
HT-29 [21] = test: Cell cycle arrest in combretastatin A-4 resistant human HT-29 cells assessed as accumulation at G2 phase at 50 nM after 24 hrs by propidium iodide staining-based flow cytometry (reference value: 15.6 +/- 0.1%); format: functional

Row | SMILES | Activity (Chorioallantoic membrane [1]) | Ratio [2] | Activity [3] | pIC50 [5] | Activity [6] | Activity [7] | Activity [8] | Ratio [10] | other results
1 | COc1cc(-c2ncn(C)c2-c2ccc3c(c2)c(Cl)cn3C)cc(OC)c1OC | inactive | 0.9 | 11.1% | 4.94 | 32.4% | 42.9% | 30.6% | 3.9 | mortality at 24 h [4]: 67%; Activity (Chorioallantoic membrane [9]): Active
2 | COc1cc(-c2ncn(C)c2-c2ccc3c(c2)c(Cl)cn3C)cc(Br)c1OC.Cl | inactive | 0.9 | 12.7% | 4.64 | 25.9% | 52.4% | 16.2% | 5.5 | Activity (A2780cisR [11]): Active; Activity (HT-29 [12]): Active; Ratio [13]: 1.5; Activity [14]: 17.8%; Activity (HT-29 [15]): 8%; Activity (HT-29 [16]): 12%; Activity (A2780cisR [17]): Active; Activity (HT-29 [18]): Active; Activity (HT-29 [19]): 13.5%; Activity (Gallus gallus): Non-toxic; Activity (HT-29 [20]): Active; Activity (Sus scrofa): Active; Activity (HT-29 [21]): 15.2%
